In ChEMBL document CHEMBL1137990, “Design and synthesis of novel indole beta-diketo acid derivatives as HIV-1 integrase inhibitors” (J Med Chem, 2004):
pEC50, pIC50: −log10 of the molar value.

How the values were obtained:
[1] = system: Human immunodeficiency virus 1; assay: Effective concentration required for the inhibition of HIV-1 cytopathic effect; assay type: functional, organism-based
Outline: (§1)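 CEM-SS human T cells at 5 × 10³ cells/well infected with HIV-1 RF (MOI 0.3). Serial compound dilutions added at once; cultured 6 days at 37 °C, 5% CO₂. Viability read by XTT (0.2 mg/mL, 4 h) absorbance at 450 nm. AZT and dextran sulfate run as controls. Toxicity measured on the same plate in uninfected CEM-SS cells.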

[2] = biological target: T1, Human immunodeficiency virus type 1 integrase (Human immunodeficiency virus 1, UniProt Q7ZJM1); assay: Inhibitory concentration against HIV-1 integrase mediated 3' processing reaction
T1 sequence (Q7ZJM1 whole entry): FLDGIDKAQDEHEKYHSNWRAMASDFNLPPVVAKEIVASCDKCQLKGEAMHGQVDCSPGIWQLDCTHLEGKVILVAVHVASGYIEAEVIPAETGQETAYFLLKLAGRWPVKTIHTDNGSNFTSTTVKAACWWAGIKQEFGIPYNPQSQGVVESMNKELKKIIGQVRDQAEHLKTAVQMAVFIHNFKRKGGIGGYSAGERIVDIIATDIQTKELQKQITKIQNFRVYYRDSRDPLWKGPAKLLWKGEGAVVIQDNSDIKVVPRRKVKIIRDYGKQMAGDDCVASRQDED
Outline: (§2)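 Wild-type IN at 200 nM final, preincubated with inhibitor for 30 min at 30 °C in buffer of 50 mM NaCl, 1 mM HEPES pH 7.5, 50 µM EDTA, 50 µM DTT, 10% glycerol, 7.5 mM MnCl₂, 0.1 mg/mL BSA, 10 mM 2-mercaptoethanol, 10% DMSO, 25 mM MOPS pH 7.2. Then 20 nM 5′-³²P-labeled linear oligonucleotide substrate added, 1 h more; quenched with formamide/EDTA loading dye; products resolved on gel.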

CEM-SS = assay: Cytotoxic concentration against HIV-1 was evaluated in human T-cell line CEM-SS; assay type: functional; outline: as §1
[3] = biological target: T1, Human immunodeficiency virus type 1 integrase; assay: Inhibitory concentration against HIV-1 integrase mediated strand transfer reaction; outline: as §2
[4] = Therapeutic index is the ratio of CC50 to that of EC50; conditions: human; read-out: Therapeutic index
Outline: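 CC50/EC50 ratio, both values from the same plate. CEM-SS cells were infected with HIV-1 RF (MOI 0.3) or left uninfected, with serial compound dilutions. Cultures ran 6 days at 37 °C. Viability was read by XTT absorbance at 450 nm.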

[5] = biological target: Human immunodeficiency virus type 1 integrase (Human immunodeficiency virus 1) (UniProt Q7ZJM1); assay: Selectivity index against HIV-1 integrase
Chain of Human immunodeficiency virus type 1 integrase (Human immunodeficiency virus 1) (Q7ZJM1 as listed by the source): as the sequence (Q7ZJM1 whole entry) above

## Cn1cc(/C(O)=C/C(=O)C(=O)O)c2ccccc21
[1]
  pEC50: 4.43
[2]
  pIC50: 4.00
CEM-SS
  CC50: > 200 µM
[3]
  pIC50: 5.70
[4]
  selectivity ratio: > 5.4
[5]
  Selectivity index: 50

## COC(=O)C(=O)CC(=O)c1cc2cc3c(cc2n1Cc1ccccc1)OCO3
[1]
  pEC50: < 5.96
[2]
  pIC50: 4.00
CEM-SS
  CC50: 1.1 µM
[3]
  pIC50: 4.85
[5]
  Selectivity index: 7

## CCn1c(/C(O)=C/C(=O)C(=O)O)cc2ccccc21
[1]
  pEC50: < 3.96
[2]
  pIC50: 4.80
CEM-SS
  CC50: 110 µM
[3]
  pIC50: 5.80
[5]
  Selectivity index: 10

## CCn1c(C(=O)CC(=O)C(=O)OC)cc2ccccc21
[1]
  pEC50: < 4.22
CEM-SS
  CC50: 60 µM

## CCn1cc(/C(O)=C/C(=O)C(=O)O)c2cc3c(cc21)OCO3
[1]
  pEC50: 3.91
[2]
  pIC50: 4.35
CEM-SS
  CC50: > 200 µM
[3]
  pIC50: 5.52
[4]
  selectivity ratio: > 1.6
[5]
  Selectivity index: 15

## COC(=O)C(=O)CC(=O)c1cn(C)c2cc3c(cc12)OCO3
[1]
  pEC50: < 4.51
[2]
  pIC50: < 4.00
CEM-SS
  CC50: 31 µM
[3]
  pIC50: 4.22
[5]
  Selectivity index: > 1.6

## CCn1c(/C(O)=C/C(=O)C(=O)O)cc2cc3c(cc21)OCO3
[1]
  pEC50: < 4.24
[2]
  pIC50: 4.26
CEM-SS
  CC50: 57 µM
[3]
  pIC50: 5.30
[5]
  Selectivity index: 11

## CCn1cc(/C(O)=C/C(=O)C(=O)O)c2ccccc21
[1]
  pEC50: 5.05
[2]
  pIC50: 4.03
CEM-SS
  CC50: 108 µM
[3]
  pIC50: 5.52
[4]
  selectivity ratio: 12
[5]
  Selectivity index: 31

## Cn1c(/C(O)=C/C(=O)C(=O)O)cc2cc3c(cc21)OCO3
[1]
  pEC50: < 3.70
[2]
  pIC50: 4.96
CEM-SS
  CC50: > 200 µM
[3]
  pIC50: 5.70
[5]
  Selectivity index: 5

## O=C(O)C(=O)/C=C(\O)c1cc2cc3c(cc2n1Cc1ccccc1)OCO3
[1]
  pEC50: < 5.42
[2]
  pIC50: 4.46
CEM-SS
  CC50: 3.8 µM
[3]
  pIC50: 5.70
[5]
  Selectivity index: 17

## Cn1cc(/C(O)=C/C(=O)C(=O)O)c2cc3c(cc21)OCO3
[1]
  pEC50: < 3.97
[2]
  pIC50: 4.00
CEM-SS
  CC50: 108 µM
[3]
  pIC50: 5.52
[5]
  Selectivity index: 33

## Cn1c(/C(O)=C/C(=O)C(=O)O)cc2ccccc21
[1]
  pEC50: < 4.09
[2]
  pIC50: 4.30
CEM-SS
  CC50: 81 µM
[3]
  pIC50: 5.22
[5]
  Selectivity index: 8

## CCn1cc(C(=O)CC(=O)C(=O)OC)c2ccccc21
[1]
  pEC50: 4.72
[2]
  pIC50: < 4.00
CEM-SS
  CC50: > 200 µM
[3]
  pIC50: 4.59
[4]
  selectivity ratio: > 10.5
[5]
  Selectivity index: > 3.8

## CCn1c(C(=O)CC(=O)C(=O)OC)cc2cc3c(cc21)OCO3
[1]
  pEC50: < 4.12
[2]
  pIC50: 4.07
CEM-SS
  CC50: 75 µM
[3]
  pIC50: 4.19
[5]
  Selectivity index: 1.3

## O=C(O)C(=O)/C=C(\O)c1cn(Cc2ccccc2)c2ccccc12
[2]
  pIC50: 4.92
[3]
  pIC50: 6.00
[5]
  Selectivity index: 12

## COC(=O)C(=O)CC(=O)c1cc2cc3c(cc2n1C)OCO3
[1]
  pEC50: < 3.70
[2]
  pIC50: 4.00
CEM-SS
  CC50: > 200 µM
[3]
  pIC50: 4.30
[5]
  Selectivity index: 2

## COC(=O)C(=O)CC(=O)c1cc2ccccc2n1C
[1]
  pEC50: < 3.97
[2]
  pIC50: 4.00
CEM-SS
  CC50: 106 µM
[3]
  pIC50: 4.35
[5]
  Selectivity index: 2

## O=C(O)C(=O)/C=C(\O)c1cc2ccccc2n1Cc1ccccc1
[2]
  pIC50: 4.70
[3]
  pIC50: 6.00
[5]
  Selectivity index: 20
